ChEMBL document CHEMBL2146441, “2,6-Disubstituted imidazo[2,1-b][1,3,4]thiadiazoles: search for anticancer agents” (2012)

Tests used:
Assay type in all cases: functional
OVCAR-3 [1] = experiment: Cytotoxicity against human OVCAR3 cells assessed as cell growth at 10^-6 M after 48 hrs by SRB assay; settings: OVCAR-3, 48 h, read-out: Activity
KM12 [2] = experiment: Cytotoxicity against human KM12 cells assessed as cell growth at 10^-6 M after 48 hrs by SRB assay; settings: KM12, 48 h, read-out: Activity
LOX IMVI = experiment: Cytotoxicity against human LOXIMVI cells assessed as cell growth at 10^-7 M after 48 hrs by SRB assay; settings: read-out: Activity
SNB-75 [3] = experiment: Cytotoxicity against human SNB75 cells assessed as cell growth at 10^-4 M after 48 hrs by SRB assay; settings: SNB-75, 48 h, read-out: Activity
CCRF-CEM = experiment: Cytotoxicity against human CCRF-CEM cells assessed as cell growth at 10^-7 M after 48 hrs by SRB assay; settings: read-out: Activity
In short: (§1)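 NCI-60 screen: lines kept in RPMI 1640 with 5% FBS, seeded at 5000–40,000 cells/well by doubling time, preincubated 24 h at 37 °C in 5% CO2. Time-zero plates TCA-fixed at drug addition. DMSO stocks diluted in medium, 48 h exposure. Fixation in cold TCA (final 10% adherent, 16% suspension), 0.4% SRB stain, solubilised in 10 mM Tris base, A515. Percent growth computed against control and time-zero.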

OVCAR-8 = experiment: Cytotoxicity against human OVCAR8 cells assessed as cell growth at 10^-5 M after 48 hrs by SRB assay; settings: OVCAR-8, 48 h, read-out: Activity
SNB-75 [4] = experiment: Cytotoxicity against human SNB75 cells assessed as cell growth at 10^-6 M after 48 hrs by SRB assay; settings: SNB-75, 48 h, read-out: Activity
OVCAR-4 = experiment: Cytotoxicity against human OVCAR4 cells assessed as cell growth at 10^-5 M after 48 hrs by SRB assay; settings: OVCAR-4, 48 h, read-out: Activity
U-251 [5] = experiment: Cytotoxicity against human U251 cells assessed as cell growth at 10^-4 M after 48 hrs by SRB assay; settings: U-251, 48 h, read-out: Activity
M14 [6] = experiment: Cytotoxicity against human M14 cells assessed as cell growth at 10^-4 M after 48 hrs by SRB assay; settings: M14, 48 h, read-out: Activity
SF-268 = experiment: Cytotoxicity against human SF268 cells assessed as cell growth at 10^-5 M after 48 hrs by SRB assay; settings: SF-268, 48 h, read-out: Activity
MOLT-4 [7] = experiment: Cytotoxicity against human MOLT4 cells assessed as cell growth at 10^-5 M after 48 hrs by SRB assay; settings: MOLT-4, 48 h, read-out: Activity
MDA-MB-468 = experiment: Growth inhibition of human MDA-MB-468 cells after 48 hrs by SRB assay; settings: MDA-MB-468, 48 h
In short: (§2)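 Adherent NCI-60 lines grown in RPMI 1640 with 5% FBS, seeded at 5000–40,000 cells/well, and preincubated 24 h at 37 °C, 5% CO2. Compound, stocked in DMSO, given either once at 10^-5 M or at five 10-fold dilutions for 48 h. Cells fixed with cold TCA (final 10%), stained with 0.4% SRB, and read at 515 nm. GI50 taken as 50% reduction in net protein increase versus time-zero and control plates.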

OVCAR-3 [8] = experiment: Cytotoxicity against human OVCAR3 cells assessed as cell growth at 10^-5 M after 48 hrs by SRB assay; settings: OVCAR-3, 48 h, read-out: Activity
NCI-H322M = experiment: Cytotoxicity against human NCI-H322M cells assessed as cell growth at 10^-8 M after 48 hrs by SRB assay; settings: read-out: Activity
HOP-62 = experiment: Cytotoxicity against human HOP62 cells assessed as cell growth at 10^-8 M after 48 hrs by SRB assay; settings: HOP-62, 48 h, read-out: Activity
In short: (§3)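 NCI-60 five-dose screen. Cells were grown in RPMI 1640 with 5% FBS and seeded at 5000–40,000 cells/well according to doubling time. They were pre-incubated 24 h at 37 °C in 5% CO₂, and time-zero (Tz) plates were TCA-fixed at drug addition. Five 10-fold dilutions of DMSO stock were applied for 48 h. Read-out was SRB staining, 515 nm absorbance, with percent growth calculated versus Tz and untreated control.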

SNB-19 = experiment: Cytotoxicity against human SNB19 cells assessed as cell growth at 10^-6 M after 48 hrs by SRB assay; settings: SNB-19, 48 h, read-out: Activity
T47D = experiment: Growth inhibition of human T47D cells after 48 hrs by SRB assay; settings: for CC50: read-out: LC50 (the source's name); in short: as §2
HT-29 [9] = experiment: Cytotoxicity against human HT-29 cells assessed as cell growth at 10^-6 M after 48 hrs by SRB assay; settings: HT-29, 48 h, read-out: Activity; in short: as §3
HCC 2998 = experiment: Growth inhibition of human HCC2998 cells after 48 hrs by SRB assay; settings: HCC 2998, 48 h; in short: as §2
M14 [10] = experiment: Cytotoxicity against human M14 cells assessed as cell growth at 10^-6 M after 48 hrs by SRB assay; settings: M14, 48 h, read-out: Activity
CAKI-1 [11] = experiment: Cytotoxicity against human Caki1 cells assessed as cell growth at 10^-6 M after 48 hrs by SRB assay; settings: CAKI-1, 48 h, read-out: Activity; in short: as §1
RXF 393 = experiment: Growth inhibition of human RXF393 cells after 48 hrs by SRB assay; settings: RXF 393, 48 h; in short: as §2
MOLT-4 [12] = experiment: Cytotoxicity against human MOLT4 cells assessed as cell growth at 10^-7 M after 48 hrs by SRB assay; settings: MOLT-4, 48 h, read-out: Activity
KM12 [13] = experiment: Cytotoxicity against human KM12 cells assessed as cell growth at 10^-4 M after 48 hrs by SRB assay; settings: KM12, 48 h, read-out: Activity
U-251 [14] = experiment: Cytotoxicity against human U251 cells assessed as cell growth at 10^-8 M after 48 hrs by SRB assay; settings: U-251, 48 h, read-out: Activity
CAKI-1 [15] = experiment: Cytotoxicity against human Caki1 cells assessed as cell growth at 10^-5 M after 48 hrs by SRB assay; settings: CAKI-1, 48 h, read-out: Activity; in short: as §1
SF-539 = experiment: Cytotoxicity against human SF539 cells assessed as cell growth at 10^-4 M after 48 hrs by SRB assay; settings: SF-539, 48 h, read-out: Activity
SK-MEL-28 = experiment: Cytotoxicity against human SK-MEL-28 cells assessed as cell growth at 10^-6 M after 48 hrs by SRB assay; settings: SK-MEL-28, 48 h, read-out: Activity
UO-31 = experiment: Growth inhibition of human UO31 cells after 48 hrs by SRB assay; settings: UO-31, 48 h; in short: as §2
HT-29 [16] = experiment: Cytotoxicity against human HT-29 cells assessed as cell growth at 10^-7 M after 48 hrs by SRB assay; settings: HT-29, 48 h, read-out: Activity; in short: as §3
[17] = Growth inhibition of human Hs 578T cells after 48 hrs by SRB assay; in short: as §2

SMILES: COc1ccc(-c2nn3cc(-c4cccc(N)c4)nc3s2)cc1
- growth at 1 µM (OVCAR-3 [1]): 86%
- growth at 1 µM (KM12 [2]): 84%
- growth at 0.1 µM (LOX IMVI): 92%
- growth at 100 µM (SNB-75 [3]): -49%
- growth at 0.1 µM (CCRF-CEM): 89%
- growth at 10 µM (OVCAR-8): 31%
- growth at 1 µM (SNB-75 [4]): 52%
- growth at 10 µM (OVCAR-4): 7%
- growth at 100 µM (U-251 [5]): -17%
- growth at 100 µM (M14 [6]): -54%
- growth at 10 µM (SF-268): 26%
- growth at 10 µM (MOLT-4 [7]): 21%
- GI50 (MDA-MB-468): 1.83 µM
- LC50 (MDA-MB-468): > 100 µM
- TGI (MDA-MB-468): 9.32 µM
- growth at 10 µM (OVCAR-3 [8]): 19%
- growth at 0.01 µM (NCI-H322M): 100%
- growth at 0.01 µM (HOP-62): 97%
- growth at 1 µM (SNB-19): 81%
- GI50 (T47D): 1.37 µM
- TGI (T47D): 21.2 µM
- CC50 (T47D): > 100 µM
- growth at 1 µM (HT-29 [9]): 88%
- GI50 (HCC 2998): 1.08 µM
- LC50 (concentration causing 50% net cell kill) (HCC 2998): > 100 µM
- TGI (HCC 2998): > 100 µM
- growth at 1 µM (M14 [10]): 94%
- growth at 1 µM (CAKI-1 [11]): 46%
- GI50 (RXF 393): 1.38 µM
- LC50 (RXF 393): 20.9 µM
- TGI (RXF 393): 4.66 µM
- growth at 0.1 µM (MOLT-4 [12]): 100%
- growth at 100 µM (KM12 [13]): -48%
- growth at 0.01 µM (U-251 [14]): 106%
- growth at 10 µM (CAKI-1 [15]): 2%
- growth at 100 µM (SF-539): -68%
- growth at 1 µM (SK-MEL-28): 80%
- GI50 (UO-31): 1.46 µM
- LC50 (UO-31): 63.3 µM
- TGI (UO-31): 10.2 µM
- growth at 0.1 µM (HT-29 [16]): 100%
- GI50 [17]: 2.33 µM
- LC50 (concentration killing 50% of starting cells) [17]: > 100 µM
- TGI [17]: 23.3 µM

SMILES: COc1ccc(-c2nn3cc(-c4ccc(O)cc4O)nc3s2)cc1
- growth at 1 µM (OVCAR-3 [1]): 89%
- growth at 1 µM (KM12 [2]): 86%
- growth at 0.1 µM (LOX IMVI): 94%
- growth at 100 µM (SNB-75 [3]): -37%
- growth at 0.1 µM (CCRF-CEM): 92%
- growth at 10 µM (OVCAR-8): 7%
- growth at 1 µM (SNB-75 [4]): 33%
- growth at 10 µM (OVCAR-4): -60%
- growth at 100 µM (U-251 [5]): -46%
- growth at 100 µM (M14 [6]): -49%
- growth at 10 µM (SF-268): 14%
- growth at 10 µM (MOLT-4 [7]): 20%
- GI50 (MDA-MB-468): 1.5 µM
- LC50 (MDA-MB-468): > 100 µM
- TGI (MDA-MB-468): 17.6 µM
- growth at 10 µM (OVCAR-3 [8]): -7%
- growth at 0.01 µM (NCI-H322M): 89%
- growth at 0.01 µM (HOP-62): 95%
- growth at 1 µM (SNB-19): 85%
- GI50 (T47D): 1.63 µM
- TGI (T47D): 5.15 µM
- CC50 (T47D): > 100 µM
- growth at 1 µM (HT-29 [9]): 86%
- GI50 (HCC 2998): 4.37 µM
- LC50 (concentration causing 50% net cell kill) (HCC 2998): > 100 µM
- TGI (HCC 2998): 84.4 µM
- growth at 1 µM (M14 [10]): 81%
- growth at 1 µM (CAKI-1 [11]): 69%
- GI50 (RXF 393): 1.09 µM
- LC50 (RXF 393): 5.74 µM
- TGI (RXF 393): 2.5 µM
- growth at 0.1 µM (MOLT-4 [12]): 89%
- growth at 100 µM (KM12 [13]): 2%
- growth at 0.01 µM (U-251 [14]): 97%
- growth at 10 µM (CAKI-1 [15]): 8%
- growth at 100 µM (SF-539): -47%
- growth at 1 µM (SK-MEL-28): 73%
- GI50 (UO-31): 1.44 µM
- LC50 (UO-31): > 100 µM
- TGI (UO-31): 3.97 µM
- growth at 0.1 µM (HT-29 [16]): 94%
- GI50 [17]: 1.92 µM
- LC50 (concentration killing 50% of starting cells) [17]: > 100 µM
- TGI [17]: 9.27 µM
